Bioassay records as filed in PubChem BioAssay.
EWS-Fli block: EWS/Fli-driven NR0B1 reporter inhibitors, primary screen, A673 cells, NR0B1 luciferase, luminescence, MLPCN library. viability-normalised. inhibition, % at 12.6 µM. 350,000 compounds, 0.67% hits. AID 651661, 2012;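 active means mean inhibition of at least 50% after viability correction, with every replicate also passing that limit; inconclusive means mean reaches 50% but only one of two replicates passes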;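 further: firefly luciferase signal divided by Alamar Blue viability fluorescence both relative to DMSO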
EBV LMP1 NFkB: EBV LMP1-driven NF-kappaB luciferase reporter inhibitors, primary screen, cell-based, luminescence, single point. inhibition, % at 12.5 µM. 350,000 compounds, 0.69% hits. LMP1-induced NF-kappaB luciferase reporter cells; in the data active means inhibition above about 41%; inconclusive means no clear call, values can overlap the other calls;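 further: 0% = neutral control wells and 100% = reference inhibitor control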
aSyn UTR inh: MLPCN primary screen, SNCA 5' untranslated region; alpha-synuclein 5'UTR reporter, inhibitor activity; inhibition, % (tested at 7.5 µM); 300,000 compounds, 0.82% hits; AID 1813, 2009; in the data active means inhibition above about 60%; inconclusive means no clear call, values can overlap the other calls;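 further: H4 neuroglioblastoma cells stably carrying SNCA 5'UTR luciferase fusion; 0% = DMSO wells and 100% = positive control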
PAX8 inh HTS: inhibitors of PAX8-driven TPO luciferase reporter, primary screen, RMG-I cells, single concentration; 360,000 compounds, 1.2% hits; SteadyGlo, 24 h; inhibition, % at 12.6 µM;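 active means mean replicate inhibition at least 60% with every replicate also reaching 60%; inconclusive means only one of the two criteria is met; inactive means mean below 60% and not all replicates reaching 60%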;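 further: luciferase light reporting Pax8 driven TPO promoter activity; plate controls were median of neutral control wells for no effect and mitoxantrone controls for full effect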
Shn3 inh set2: reduction of Shn3 3'UTR firefly luciferase signal, primary screen, Schnurri-3 inhibitor project, cell-based, Clone20 osteoblasts, set 2. Clone20 osteoblast Shn3 3'UTR firefly luciferase, 24 h. inhibition, % at 12.5 µM. 360,000 compounds, 0.52% hits. AID 588674, 2011;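 active means mean inhibition of at least 75% with every replicate also reaching 75%; inconclusive means mean inhibition at least 75% but some replicate below; inactive means mean inhibition below 75%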;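 further: 0% = median of neutral control wells and 100% = pilot-screen positive control compound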
FN deposition inh: inhibitors of fibronectin matrix deposition, primary screen, AH1F cells, Alexa488-fibronectin fluorescence, plate reader; inhibition, % at 12.6 µM; 350,000 compounds, 0.086% hits; AH1F fibroblasts, overnight;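 active means mean inhibition across replicates of 30% or more, regardless of how many single replicates reach that level; inconclusive means mean under 30% yet at least half of replicates reach 30%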;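 further: positive control wells lacked labelled fibronectin entirely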
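test system = AH1F fibroblasts assembling fluorescent fibronectin matrix | quantity = 10000 AH1F cells per well | buffer or medium = DMEM plus 2% serum, read in PBS | doses = single dose, pinned | incubation = 1 h cell attachment, overnight exposure to compound and label | detection = fluorescence at 485 nm excitation, 525 nm emission | read-out basis = inhibition from reduced deposited-fibronectin fluorescence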
* marks the source's active call; other numbers are inactive results; u = inconclusive; x = no result given; ! = a repeat was not active. An excerpt weighted towards active compounds, which were near 2.1% of everything screened.

SMILES	EWS-Fli block	EBV LMP1 NFkB	aSyn UTR inh	PAX8 inh HTS	Shn3 inh set2	FN deposition inh
COc1ccccc1C#Cc1ccc2c(c1)O[C@H](CN(C)Cc1cccnc1)[C@H](C)CN([C@H](C)CO)S2(=O)=O	27	x	x	90*	x	-20
COc1ccc(CN(C)C[C@H]2OCCCC[C@H](C)Oc3ccc(NC(=O)Nc4ccc(C(F)(F)F)cc4)cc3C(=O)N([C@H](C)CO)C[C@H]2C)cc1	u	x	x	102*	x	x
COc1ccc(NC(=O)N(C)C[C@H]2Oc3c(NC(=O)c4ccc(-c5nccs5)cc4)cccc3C(=O)N([C@H](C)CO)C[C@@H]2C)cc1	3	x	x	x	x	x
CC(C)(C)C(=O)/C(=C/c1ccncc1)n1cncn1	41	38	-58	70*	98*	11
C[C@@H]1CCCCO[C@@H](CN(C)Cc2ccc3c(c2)OCO3)[C@H](C)CN([C@@H](C)CO)C(=O)c2cc(NC(=O)Nc3ccc(C(F)(F)F)cc3)ccc2O1	-1	x	x	88*	x	-12
C[C@@H]1CN([C@H](C)CO)C(=O)c2cc(C#CC3CCCC3)cnc2O[C@H]1CN(C)C(=O)Nc1ccccc1	-13	x	x	3	x	-10
Cc1ccc(S(=O)(=O)CCC(=O)Nc2nc(-c3ccccn3)cs2)cc1	19	16	x	80*	42	12
CCOC(=O)C1CCN(C(=O)c2ccc(OCC(=O)Nc3cccc(C(F)(F)F)c3)cc2)CC1	x	11	8	9	57	12
O=C(CCCCCn1c(=S)[nH]c2ccc(N3CCOCC3)cc2c1=O)NCc1ccc(Cl)cc1	2	6	15	7	1	-6
CC(Nc1ccccc1CO)C(=O)Nc1cccc(Cl)c1Cl (stereo unspecified)	6	68*	38	5	3	8
CCN(CC)c1ccc(/C=N/NC(=O)c2ccccn2)cc1	-30	0	-125	-51	x	8
C=CCn1c(C)cc(C2=NNC(=NC(C)(C)C)SC2)c1C	60*	57*	89*	13	11	3
Cc1ccccc1-c1ccc2c(c1)O[C@H](CN(C)C(=O)Nc1ccc(C(F)(F)F)cc1)[C@H](C)CN([C@H](C)CO)S2(=O)=O	15	x	x	83*	x	6
CCOC(=O)/C=C/C(=O)Nc1cc(S(=O)(=O)Nc2ccc(OC)cc2)ccc1N1CCOCC1	-5	-21	x	98*	10	8
C[C@H]1CN([C@@H](C)CO)C(=O)Cc2cc(NC(=O)c3ccncc3)ccc2O[C@H]1CN(C)Cc1ccc(-c2ccccc2)cc1	-14	x	x	69*	x	x
CCOc1ccc(OCC)c(S(=O)(=O)NNC(=O)c2c(C)nc3ccccn23)c1	10	4	-8	86*	-9	5
CC(Oc1ccc(Cl)cc1Cl)C(=O)NNC(=O)c1cccnc1 (stereo unspecified)	-8	-3	-7	-1	-23	7
CCOC(=O)C1CCCN(C(=O)Cn2sc3nc(C)cc(C)c3c2=O)C1 (stereo unspecified)	x	-1	8	x	97*	x
Cc1c([N+](=O)[O-])cc(N2C(=O)C=CC2=O)cc1[N+](=O)[O-]	x	6	x	x	21	x
CN(C[C@H]1N[C@@H](CO)[C@@H]1c1ccc(C2=CCCC2)cc1)C(=O)c1ccccn1	27	x	x	72*	x	3
CC(C)c1ccc(/C=C2\SC(=S)N(CCC(=O)NCCCn3ccnc3)C2=O)cc1	x	21	98*	-7	-1	10
CN=C1S/C(=C\c2ccc(O)c(OC)c2)C(=O)N1C	-27	x	-110	-151	x	11
Cc1cc(N2CCN(c3nc(-c4ccc([N+](=O)[O-])cc4)cs3)CC2)c2ccccc2n1	34	15	66*	29	36	x
O=C(CCl)N1N=C(c2ccco2)CC1c1cccs1 (stereo unspecified)	x	66*	-36	x	-4	x
COc1cccc(CN2CCCCN3[C@H](C2)[C@H](c2ccc(-c4cccnc4)cc2)[C@@H]3CO)c1	-1	x	x	-9	x	x
SMILES	EWS-Fli block	EBV LMP1 NFkB	aSyn UTR inh	PAX8 inh HTS	Shn3 inh set2	FN deposition inh
CCNc1ccc(Br)cc(C(=O)/C=C/c2ccc(Cl)cc2)c1=O	x	-94	-53	x	82	x
C[C@H]1CN([C@@H](C)CO)C(=O)CCCn2nncc2CO[C@@H]1CN(C)C(=O)Nc1ccc(C(F)(F)F)cc1	-9	x	x	2	x	-7
C[C@H]1CN([C@@H](C)CO)C(=O)Cc2cc(NC(=O)Nc3ccc(F)cc3)ccc2O[C@H]1CN(C)Cc1ccc(Cl)c(Cl)c1	-12	x	x	110*	x	2
O=C(CN1CCOCC1)N1CC(=O)N2[C@H](CO)[C@@H](c3ccc(/C=C/c4ccccc4)cc3)[C@@H]2C1	-3	x	x	-2	x	x
C/C(=N\Nc1ccc(C(F)(F)F)cc1[N+](=O)[O-])C(C)C	4	66*	9	29	13	5
CCCN1CCc2c(sc(NC(=O)c3ccc(S(=O)(=O)N4CCCC4)cc3)c2C(N)=O)C1	x	-4	19	11	12	x
C[C@@H]1CCCCO[C@@H](CN(C)C(=O)NC2CCCCC2)[C@@H](C)CN([C@@H](C)CO)C(=O)c2cc(NC(=O)c3ccccc3)ccc2O1	-6	x	x	x	x	4
C[C@H]1CN([C@@H](C)CO)C(=O)Cc2cc(NC(=O)NC3CCCCC3)ccc2O[C@@H]1CN(C)Cc1ccc(-c2ccccc2)cc1	13	x	x	103*	x	x
CS(=O)(=O)CCC(C(=O)Nc1ccc2c(c1)OCO2)N1Cc2ccccc2C1=O (stereo unspecified)	-36	60*	-33	-29	-34	10
CCCN(C)C[C@H]1OCCCC[C@@H](C)Oc2ccc(NC(=O)c3ccccc3)cc2C(=O)N([C@@H](C)CO)C[C@H]1C	-4	x	x	-11	x	x
C[C@@H]1CN([C@H](C)CO)C(=O)c2cc(NS(=O)(=O)c3ccc(F)cc3)ccc2O[C@@H](C)CCCCO[C@@H]1CN(C)CC1CCCCC1	-17	x	x	101*	x	x
O=C(Nc1ccc([N+](=O)[O-])cn1)c1cc(-c2cccc(Cl)c2)nc2ccccc12	x	0	-1	3	0	6
C[C@H]1CN([C@@H](C)CO)C(=O)c2cc(-c3ccccc3)cnc2O[C@@H]1CN(C)C(=O)c1cccc(F)c1	7	x	x	x	x	38*
COc1ccc2c3c(n(C)c2c1)[C@@H](CO)N(C(=O)Nc1ccc(F)cc1)CC31CCN(S(=O)(=O)c2cccs2)CC1	9	x	x	x	x	x
COc1ccc(C(=O)Cn2c(C(=O)/C=C/c3ccccc3)nc3ccccc32)cc1	x	7	-55	x	102*	x
COc1ccc(N/C(N)=N/c2nc(C)cc(=O)[nH]2)cc1	-2	86*	-19	10	16	3
C[C@H]1CN([C@@H](C)CO)C(=O)Cc2cc(NS(=O)(=O)c3cn(C)cn3)ccc2O[C@@H]1CN(C)C(=O)Nc1ccccc1	-5	x	x	-17	x	x
